“And” between values parts separate entries of the source, which are not always exact repeats. Equal entries are not always repeated. “Also recorded” adds a separate entry of the source. Where two headings read alike, the source gives them in different places.
Legend:
[1] = Safety assessments and adverse events after single-dose capmatinib; type: in vivo, human; conditions: for AEs, any primary system organ class: regardless of study drug relationship
Procedure, shortened: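 Single oral 200 mg dose; participants confined from day −1 to day 4. Haematology, chemistry, coagulation and urinalysis at screening, baseline, days 1–2 and end of treatment; vital signs on days 1–3. Triplicate 12-lead ECGs. AEs/SAEs recorded with severity and relatedness, graded per CTCAE v4.03. Phone follow-up at 30 days post-dose.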

human plasma proteins = assay: Plasma protein binding by ultrafiltration, 3 h postdose samples; type: in vitro ADME
[2] = healthy participants, cited from earlier work
[3] = repeated administration of 400-mg BID tablets; cited from earlier work
plasma protein = conditions: cited from earlier work
[4] = type: in vivo, human
Procedure, shortened: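 Adults aged 18–75 with hepatic impairment (Child–Pugh A/B/C, also reclassified by NCI Organ Dysfunction Working Group criteria) or normal function, matched on age, weight and sex. Overnight fast (≥10 h), single oral 200 mg (2 × 100 mg tablets), fasting ≥4 h post-dose. Plasma sampled predose to 72 h; parent and metabolite measured by validated LC-MS/MS (LLOQ ~1.00 ng/mL). Noncompartmental analysis; GM ratios vs normal with 90% CIs.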

MET = MET inhibitor; cited from earlier work
[5] = single oral dose 200 mg, mild, Child–Pugh A (n = 6)
[6] = single oral dose 200 mg, moderate, Child–Pugh B (n = 8)
[7] = single oral dose 200 mg, normal (n = 9)
[8] = single oral dose 200 mg, severe, Child–Pugh C (n = 6)

CNC(=O)c1ccc(-c2cnc3ncc(Cc4ccc5ncccc5c4)n3n2)cc1F [capmatinib]
AEs, any primary system organ class, maximum Grade 1 ([1]; all participants (N = 31)): 5 (16.1) n (%)
AEs, any primary system organ class, maximum Grade 2 ([1]; all participants (N = 31)): 1 (3.2) n (%)
Diarrhoea ([1]; all participants (N = 31)): 1 (3.2) n (%)
Dizziness ([1]; all participants (N = 31)): 1 (3.2) n (%)
Ear and labyrinth disorders ([1]; all participants (N = 31)): 1 (3.2) n (%)
Flatulence ([1]; all participants (N = 31)): 1 (3.2) n (%)
Gastrointestinal disorders ([1]; all participants (N = 31)): 3 (9.7) n (%)
General disorders and administration site conditions ([1]; all participants (N = 31)): 1 (3.2) n (%)
Headache ([1]; all participants (N = 31)): 2 (6.5) n (%)
Hypoglycaemia ([1]; all participants (N = 31)): 1 (3.2) n (%)
Medical device site dermatitis ([1]; all participants (N = 31)): 1 (3.2) n (%)
Metabolism and nutrition disorders ([1]; all participants (N = 31)): 1 (3.2) n (%)
Nausea ([1]; all participants (N = 31)): 2 (6.5) n (%)
Nervous system disorders ([1]; all participants (N = 31)): 2 (6.5) n (%)
Vertigo ([1]; all participants (N = 31)): 1 (3.2) n (%)
participants with AEs suspected to be capmatinib related ([1]; all participants (N = 31)): 9.7%
severity of AEs suspected to be capmatinib related ([1]; all participants (N = 31)): grade 1
deaths and SAEs ([1]; during study treatment and 30-day follow-up): No deaths and SAEs
AEs, any primary system organ class, maximum Grade 1 ([1]; mild (n = 7)): 2 (28.6) n (%)
AEs, any primary system organ class, maximum Grade 2 ([1]; mild (n = 7)): 1 (14.3) n (%)
Diarrhoea ([1]; mild (n = 7)): 0 n (%)
Dizziness ([1]; mild (n = 7)): 0 n (%)
Ear and labyrinth disorders ([1]; mild (n = 7)): 1 (14.3) n (%)
Flatulence ([1]; mild (n = 7)): 0 n (%)
Gastrointestinal disorders ([1]; mild (n = 7)): 0 n (%)
General disorders and administration site conditions ([1]; mild (n = 7)): 1 (14.3) n (%)
Headache ([1]; mild (n = 7)): 1 (14.3) n (%)
Hypoglycaemia ([1]; mild (n = 7)): 1 (14.3) n (%)
Medical device site dermatitis ([1]; mild (n = 7)): 1 (14.3) n (%)
Metabolism and nutrition disorders ([1]; mild (n = 7)): 1 (14.3) n (%)
Nausea ([1]; mild (n = 7)): 0 n (%)
Nervous system disorders ([1]; mild (n = 7)): 1 (14.3) n (%)
Vertigo ([1]; mild (n = 7)): 1 (14.3) n (%)
AEs, any primary system organ class, maximum Grade 1 ([1]; moderate (n = 8)): 2 (25.0) n (%)
AEs, any primary system organ class, maximum Grade 2 ([1]; moderate (n = 8)): 0 n (%)
Diarrhoea ([1]; moderate (n = 8)): 0 n (%)
Dizziness ([1]; moderate (n = 8)): 1 (12.5) n (%)
Ear and labyrinth disorders ([1]; moderate (n = 8)): 0 n (%)
Flatulence ([1]; moderate (n = 8)): 0 n (%)
Gastrointestinal disorders ([1]; moderate (n = 8)): 2 (25.0) n (%)
General disorders and administration site conditions ([1]; moderate (n = 8)): 0 n (%)
Headache ([1]; moderate (n = 8)): 1 (12.5) n (%)
Hypoglycaemia ([1]; moderate (n = 8)): 0 n (%)
Medical device site dermatitis ([1]; moderate (n = 8)): 0 n (%)
Metabolism and nutrition disorders ([1]; moderate (n = 8)): 0 n (%)
Nausea ([1]; moderate (n = 8)): 2 (25.0) n (%)
Nervous system disorders ([1]; moderate (n = 8)): 1 (12.5) n (%)
Vertigo ([1]; moderate (n = 8)): 0 n (%)
AEs, any primary system organ class, maximum Grade 1 ([1]; normal (n = 10)): 0 n (%)
AEs, any primary system organ class, maximum Grade 2 ([1]; normal (n = 10)): 0 n (%)
Diarrhoea ([1]; normal (n = 10)): 0 n (%)
Dizziness ([1]; normal (n = 10)): 0 n (%)
Ear and labyrinth disorders ([1]; normal (n = 10)): 0 n (%)
Flatulence ([1]; normal (n = 10)): 0 n (%)
Gastrointestinal disorders ([1]; normal (n = 10)): 0 n (%)
General disorders and administration site conditions ([1]; normal (n = 10)): 0 n (%)
Headache ([1]; normal (n = 10)): 0 n (%)
Hypoglycaemia ([1]; normal (n = 10)): 0 n (%)
Medical device site dermatitis ([1]; normal (n = 10)): 0 n (%)
Metabolism and nutrition disorders ([1]; normal (n = 10)): 0 n (%)
Nausea ([1]; normal (n = 10)): 0 n (%)
Nervous system disorders ([1]; normal (n = 10)): 0 n (%)
Vertigo ([1]; normal (n = 10)): 0 n (%)
AEs, any primary system organ class ([1]; all participants (N = 31)): 6 n (%) and 6 (19.4) n (%)
AEs, any primary system organ class ([1]; mild (n = 7)): 3 (42.9) n (%)
AEs, any primary system organ class ([1]; moderate (n = 8)): 2 (25.0) n (%)
AEs, any primary system organ class ([1]; normal (n = 10)): 0 n (%)
AEs, any primary system organ class ([1]; severe (n = 6)): 1 (16.7) n (%)
AEs, any primary system organ class, maximum Grade 1 ([1]; severe (n = 6)): 1 (16.7) n (%)
AEs, any primary system organ class, maximum Grade 2 ([1]; severe (n = 6)): 0 n (%)
Diarrhoea ([1]; severe (n = 6)): 1 (16.7) n (%)
Dizziness ([1]; severe (n = 6)): 0 n (%)
Ear and labyrinth disorders ([1]; severe (n = 6)): 0 n (%)
Flatulence ([1]; severe (n = 6)): 1 (16.7) n (%)
Gastrointestinal disorders ([1]; severe (n = 6)): 1 (16.7) n (%)
General disorders and administration site conditions ([1]; severe (n = 6)): 0 n (%)
Headache ([1]; severe (n = 6)): 0 n (%)
Hypoglycaemia ([1]; severe (n = 6)): 0 n (%)
Medical device site dermatitis ([1]; severe (n = 6)): 0 n (%)
Metabolism and nutrition disorders ([1]; severe (n = 6)): 0 n (%)
Nausea ([1]; severe (n = 6)): 0 n (%)
Nervous system disorders ([1]; severe (n = 6)): 0 n (%)
Vertigo ([1]; severe (n = 6)): 0 n (%)
tolerability ([1]; single dose, mild, moderate, severe hepatic impairment and normal hepatic function): well tolerated
changes in chemistry parameters, QTcF or other ECG parameters ([1]; single oral dose 200 mg): No clinically relevant changes
changes in haematological parameters ([1]; single oral dose 200 mg): Minimal changes
bound to human plasma proteins (human plasma proteins; 3 hours postdose samples, across all participants): 96.7%
GM unbound fraction higher vs. normal group (human plasma proteins; severe group): ~ 44.8%
tolerability ([2]; single dose of 600 mg, tablet formulation): tolerated
PK dose linearity ([2]; tablets, single dose of 200–600 mg): linear
steady state GM accumulation ratio [3]: 1.4
bound to plasma protein (plasma protein): 96%
increase in GM AUCinf, AUClast and Cmax vs. normal group ([4]; NCI classification, both mild and moderate groups): 26–46%
increase in GM AUCinf vs. normal group ([4]; NCI classification, mild group): 26%
increase in GM AUClast vs. normal group ([4]; NCI classification, mild group): 27%
increase in GM Cmax vs. normal group ([4]; NCI classification, mild group): 35%
increase in GM Cmax vs. normal group ([4]; NCI classification, moderate group): 46%
AUC(0-inf) ([4]; human, plasma, po, 200 mg, AUCinf, GM, single oral dose 200 mg, normal (n = 9)): 6240 ng·h/mL
AUC(0-t) ([4]; human, plasma, po, 200 mg, AUClast, GM, single oral dose 200 mg, normal (n = 9)): 6190 ng·h/mL
Cmax ([4]; human, plasma, po, 200 mg, Cmax, GM, single oral dose 200 mg, normal (n = 9)): 1740 ng/mL
Vd/F ([4]; human, plasma, po, 200 mg, Vz/F, GM, single oral dose 200 mg, normal (n = 9)): 483 L
half-life ([4]; human, plasma, po, 200 mg, t½, GM, single oral dose 200 mg, normal (n = 9)): 10.4 h
GM exposures vs. normal group, interim PK analysis ([4]; mild and moderate groups, end of stage 1): < 3 fold
GM Vz/F lower vs. normal group ([4]; mild group): 32.9%
GM t½ shorter vs. normal group ([4]; mild group): 48.4%
decrease in GM AUCinf vs. normal group ([4]; mild group): 23.3%
decrease in GM Cmax vs. normal group ([4]; mild group): 27.6%
increase in GM CL/F vs. normal group ([4]; mild group): 30.6%
decrease in GM AUCinf,u vs. normal group ([4]; mild group, unbound): 19.3%
decrease in GM AUClast,u vs. normal group ([4]; mild group, unbound): 19.6%
decrease in GM Cmax,u vs. normal group ([4]; mild group, unbound): 23.9%
GM Vz/F lower vs. normal group ([4]; moderate group): 39.5%
GM t½ shorter vs. normal group ([4]; moderate group): 44.5%
decrease in GM AUCinf vs. normal group ([4]; moderate group): 8.6%
decrease in GM Cmax vs. normal group ([4]; moderate group): 17.2%
increase in GM CL/F vs. normal group ([4]; moderate group): 9.7%
GM Cmax,u, AUClast,u and AUCinf,u vs. normal group ([4]; moderate group, unbound): similar
GM Vz/F lower vs. normal group ([4]; severe group): 53.0%
GM t½ shorter vs. normal group ([4]; severe group): 41.5%
change in GM Cmax vs. normal group ([4]; severe group): remained unchanged; also recorded: remained similar
decrease in GM CL/F vs. normal group ([4]; severe group): 19.1%
increase in GM AUCinf vs. normal group ([4]; severe group): 24%
increase in GM AUCinf,u vs. normal group ([4]; severe group, unbound): 78%
increase in GM AUClast,u vs. normal group ([4]; severe group, unbound): 78%
increase in GM Cmax,u vs. normal group ([4]; severe group, unbound): 46%
CL/F, GM [4, 5]: 41.8 L/h
CL/F, mean (SD) [4, 5]: 42.6 (9.23) L/h
CL/F, GM [4, 6]: 35.1 L/h
CL/F, mean (SD) [4, 6]: 36.6 (11.4) L/h
CL/F, GM [4, 7]: 32.0 L/h
CL/F, mean (SD) [4, 7]: 36.1 (19.1) L/h
CL/F, GM [4, 8]: 25.9 L/h
CL/F, mean (SD) [4, 8]: 28.2 (11.7) L/h
IC50 (MET): 0.6 nM

Reference: PMC9291822 (British Journal of Clinical Pharmacology, 2021)
